Data set [1] concerns the target T1, CYP3A4 (Homo sapiens, UniProt P08684). Briefly: Inhibition of CYP3A4 (unknown origin) expressed in insect cell microsomes at 1 uM in presence of BFC substrate by fluorescence based assay relative to control. The class given is ADME, Microsome. The note with it: recombinant CYP3A4 expressed in insect cell microsomes, probe BFC. The procedure, abridged:
(§1)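 cDNA-expressed P450 in insect cell microsomes; cofactor mix of KH2PO4 buffer, 1.3 mM NADP, 3.3 mM MgCl2, 3.3 mM glucose-6-phosphate, 0.4 U/mL G6PDH. Preincubated 5 min at 37 °C, started with prewarmed enzyme/substrate mix, stopped at an isoform-specific time. Fluorescence read; percentage inhibition at 1 and 10 μM; mean of n = 3.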

In data set [2] the test system is PC-3. Kind of data set: Toxicity in human PC-3 cells assessed as effect on cell growth at 10 to 100 uM by MTT assay. Format: cell-based. To be noted: pc-3, 100 µM, dose 10-100 µM. The procedure, abridged:
(§2)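 Prostate cancer cells cultured in RPMI 1640 with 10% FBS, penicillin and streptomycin at 37 °C, 5% CO2; tested at 10 and 100 μM by MTT assay with cisplatin as control.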
Background: Formazan colour is commonly taken as a measure of viable cells.

Data set [3] relates to LNCaP. Kind of data set: Toxicity in human LNCaP cells assessed as effect on cell growth at 10 to 100 uM by MTT assay. The class given is cell-based. The note with it: dose 10-100 µM. The gist of the method: as §2
In data set [4] the target is T2, CYP2D6 (Homo sapiens, UniProt P10635). Kind of data set: Inhibition of CYP2D6 (unknown origin) expressed in insect cell microsomes at 1 uM by fluorescence based assay relative to control. To be noted: recombinant CYP2D6 expressed in insect cell microsomes. Format: ADME, Microsome. The procedure, abridged: as §1
T2 sequence (P10635 whole entry): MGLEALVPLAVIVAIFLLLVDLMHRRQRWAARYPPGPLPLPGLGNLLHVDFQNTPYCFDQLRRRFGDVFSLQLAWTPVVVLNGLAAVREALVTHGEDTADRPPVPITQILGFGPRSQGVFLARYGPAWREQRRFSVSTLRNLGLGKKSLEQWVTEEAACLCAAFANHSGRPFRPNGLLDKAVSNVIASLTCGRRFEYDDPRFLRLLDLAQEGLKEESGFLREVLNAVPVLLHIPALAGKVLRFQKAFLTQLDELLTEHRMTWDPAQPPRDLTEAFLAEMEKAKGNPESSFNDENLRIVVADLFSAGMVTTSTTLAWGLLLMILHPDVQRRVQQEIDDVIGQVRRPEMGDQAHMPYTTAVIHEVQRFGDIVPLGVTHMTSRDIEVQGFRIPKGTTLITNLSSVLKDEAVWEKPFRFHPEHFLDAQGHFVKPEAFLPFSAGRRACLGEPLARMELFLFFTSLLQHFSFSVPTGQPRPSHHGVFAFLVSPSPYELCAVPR
Data set [5] has as its system DU-145. Kind of data set: Toxicity in human DU-145 cells assessed as effect on cell growth at 10 to 100 uM by MTT assay. The class given is cell-based. The note with it: du-145, 100 µM, dose 10-100 µM. The procedure, abridged: as §2
Data set [6] deals with PC-3. Kind of data set: Antimigratory activity in human PC-3 cells assessed as reduction in cell migration at Ki level incubated for 72 hrs by crystal violet staining based confocal microscopy. Format: functional. The arrangement: scale not given: the % may be the effect or the level left. The gist of the method: (§3)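 Transwell migration, 8.0 μm pore polycarbonate membrane; 10⁵ cells seeded in serum-free medium in upper chamber, complete medium with 10% FBS below. Cells kept in RPMI 1640, 10% FBS. Migration scored after 72 h without or with treatment; migrated cells fixed in 4% paraformaldehyde, crystal violet stained, counted in five random fields; at least three chambers from three experiments.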

Data set [7] concerns the target T1, CYP3A4. Briefly: Inhibition of CYP3A4 (unknown origin) expressed in insect cell microsomes at 10 uM in presence of DBF substrate by fluorescence based assay relative to control. Format: ADME, Microsome. To be noted: recombinant CYP3A4 expressed in insect cell microsomes, probe DBF. The procedure, abridged: as §1
Data set [8] is described as follows: Stability in human liver microsomes in NADP incubated up to 60 mins by UPLC-MS/MS analysis. The class given is ADME, Microsome. To be noted: read-out: Stabilty. The gist of the method:
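Human microsomes at 37 °C in 50 mM phosphate buffer pH 7.4 with 3 mM MgCl2, 1 mM NADP, 10 mM glucose-6-phosphate, 1 U/mL G6PDH. Samples at 0, 10, 20, 40, 60 min quenched into cold acetonitrile with 0.5% formic acid, centrifuged; supernatant analysed by UPLC–MS/MS on C18 column.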
A general note: Microsomes from liver hold many membrane-bound enzymes, among them those of drug oxidation.

Data set [9] deals with T1, CYP3A4. Kind of data set: Inhibition of CYP3A4 (unknown origin) expressed in insect cell microsomes at 10 uM in presence of BFC substrate by fluorescence based assay relative to control. The note with it: recombinant CYP3A4 expressed in insect cell microsomes, probe BFC. Format: ADME, Microsome. The gist of the method: as §1
Data set [10] concerns DU-145. Briefly: Antimigratory activity in human DU-145 cells assessed as reduction in cell migration at Ki level incubated for 72 hrs by crystal violet staining based confocal microscopy. The class given is functional. The procedure, abridged:
as §3

The test system of data set [11] is PC-3. Briefly: Antimetastatic activity in human PC-3 cells assessed as effect on cell shape at Ki level incubated for 72 hrs by confocal laser scanning microscopy. Format: functional, cell-based.
In data set [12] the test system is LNCaP. Briefly: Antimigratory activity in human LNCaP cells assessed as reduction in cell migration at Ki level incubated for 72 hrs by crystal violet staining based confocal microscopy. The class given is functional. The procedure, abridged: as §3
Data set [13] has as its target T1, CYP3A4. Kind of data set: Inhibition of CYP3A4 (unknown origin) expressed in insect cell microsomes at 1 uM in presence of DBF substrate by fluorescence based assay relative to control. Format: ADME, Microsome. The note with it: recombinant CYP3A4 expressed in insect cell microsomes, probe DBF. The procedure, abridged:
as §1

In data set [14] the target is T2, CYP2D6. Kind of data set: Inhibition of CYP2D6 (unknown origin) expressed in insect cell microsomes at 10 uM by fluorescence based assay relative to control. Format: ADME, Microsome. The note with it: recombinant CYP2D6 expressed in insect cell microsomes. The procedure, abridged: as §1
Data set [15] deals with PC-3. Briefly: Antimetastatic activity in human PC-3 cells assessed as induction of actin skeleton reorganization at Ki level incubated for 72 hrs by confocal laser scanning microscopy. The class given is functional, cell-based.
Data set [16] has as its target T3, Adenosine receptor A3 (Homo sapiens) (UniProt P0DMS8).
T3 sequence (whole entry): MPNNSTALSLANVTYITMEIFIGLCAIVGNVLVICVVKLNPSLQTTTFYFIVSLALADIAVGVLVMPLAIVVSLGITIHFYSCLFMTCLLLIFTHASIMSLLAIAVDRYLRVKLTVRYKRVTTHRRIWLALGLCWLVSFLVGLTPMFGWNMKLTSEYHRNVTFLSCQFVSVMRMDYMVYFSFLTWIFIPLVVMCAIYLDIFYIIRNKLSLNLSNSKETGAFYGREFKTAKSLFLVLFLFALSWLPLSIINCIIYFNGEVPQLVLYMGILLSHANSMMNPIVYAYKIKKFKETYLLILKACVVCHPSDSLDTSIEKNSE
Briefly: Displacement of [3H]NECA from adenosine A3 receptor expressed in human HeLa cell membranes at 1 uM incubated for 180 mins by scintillation counting method. The note with it: Cell membrane. The gist of the method: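 hA3AR in HeLa membranes (3 pmol/mg protein) with 10 nM [3H]NECA (KD 8.7 nM); nonspecific binding with 100 μM R-PIA; incubated 180 min at 25 °C, washed, filtered, radioactivity counted.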
On the technique in general: Displacement assays read how much labelled ligand stays bound in the presence of the test substance.

In data set [17] the target is T4, Adenosine receptor A2b (Homo sapiens, UniProt P29275).
T4 sequence (P29275 whole entry): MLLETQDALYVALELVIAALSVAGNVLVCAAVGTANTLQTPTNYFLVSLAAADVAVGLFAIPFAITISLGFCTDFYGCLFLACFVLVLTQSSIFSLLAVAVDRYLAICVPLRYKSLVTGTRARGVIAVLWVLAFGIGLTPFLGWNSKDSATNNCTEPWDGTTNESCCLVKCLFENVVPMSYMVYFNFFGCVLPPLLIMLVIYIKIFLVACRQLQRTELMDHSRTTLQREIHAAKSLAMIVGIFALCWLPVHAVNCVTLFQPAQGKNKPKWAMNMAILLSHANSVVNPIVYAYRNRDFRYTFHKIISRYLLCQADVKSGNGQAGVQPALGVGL
Kind of data set: Antagonist activity at human A2B receptor.

In data set [18] the target is T5, Adenosine receptor A2b (Homo sapiens) (UniProt P29275).
T5 sequence (whole entry): T4 sequence (P29275 whole entry)
Briefly: Displacement of [3H]DPCPX from human adenosine A2B receptor expressed in HEK293 cell membranes at 1 uM incubated for 30 mins by scintillation counting method. To be noted: Cell membrane, filed as antagonist.

A further data set has as its target T6, Adenosine receptor A1 (Homo sapiens, UniProt P30542).
T6 sequence (P30542 whole entry): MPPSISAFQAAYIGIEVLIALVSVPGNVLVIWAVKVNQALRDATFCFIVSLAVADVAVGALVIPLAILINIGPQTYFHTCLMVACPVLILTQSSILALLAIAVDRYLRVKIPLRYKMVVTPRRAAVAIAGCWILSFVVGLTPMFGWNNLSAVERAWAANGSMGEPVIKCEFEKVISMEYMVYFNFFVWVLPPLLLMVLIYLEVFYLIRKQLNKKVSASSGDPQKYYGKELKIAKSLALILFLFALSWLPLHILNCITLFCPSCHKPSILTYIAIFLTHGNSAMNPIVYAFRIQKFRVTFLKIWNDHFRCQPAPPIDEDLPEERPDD
Briefly: Displacement of [3H]DPCPX from human adenosine A1 receptor expressed in CHO cell membranes incubated for 60 mins by scintillation counting method. More on the design: species or system Cell membrane.

The target of data set [19] is Adenosine receptor A2a (Homo sapiens) (UniProt P29274). Kind of data set: Displacement of [3H]ZM2421385 from adenosine A2A receptor expressed in human HeLa cell membranes at 1 uM incubated for 30 mins by scintillation counting method. The note with it: Cell membrane.
Adenosine receptor A2a (Homo sapiens), sequence (P29274 whole entry): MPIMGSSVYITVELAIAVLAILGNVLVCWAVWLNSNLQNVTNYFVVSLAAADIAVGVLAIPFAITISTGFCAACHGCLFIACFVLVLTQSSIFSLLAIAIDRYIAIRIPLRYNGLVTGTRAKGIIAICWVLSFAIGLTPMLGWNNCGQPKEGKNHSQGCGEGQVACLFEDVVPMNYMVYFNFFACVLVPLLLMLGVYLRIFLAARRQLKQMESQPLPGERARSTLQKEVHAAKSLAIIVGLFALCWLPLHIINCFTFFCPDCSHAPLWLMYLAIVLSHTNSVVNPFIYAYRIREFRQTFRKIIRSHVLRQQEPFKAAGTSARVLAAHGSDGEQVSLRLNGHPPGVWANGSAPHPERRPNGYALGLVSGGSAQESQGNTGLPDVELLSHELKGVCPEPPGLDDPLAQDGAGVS
Data set [20] concerns the target T4, Adenosine receptor A2b. Briefly: Displacement of [3H]DPCPX from human adenosine A2B receptor expressed in HEK293 cell membranes incubated for 30 mins by scintillation counting method. The arrangement: species or system Cell membrane.
The target of data set [21] is T7, Adenosine receptor A1 (Homo sapiens) (UniProt P30542).
T7 sequence (whole entry): T6 sequence (P30542 whole entry)
Kind of data set: Displacement of [3H]DPCPX from human adenosine A1 receptor expressed in CHO cell membranes at 1 uM incubated for 60 mins by scintillation counting method. The note with it: Cell membrane.

Data on twelve molecules can be found in ChEMBL document CHEMBL4765483 (J Med Chem, 2021).

Structures are written as SMILES. The source made the active and inactive calls. No cut-off for these calls is given here.

T1 sequence (P08684 whole entry, canonical isoform): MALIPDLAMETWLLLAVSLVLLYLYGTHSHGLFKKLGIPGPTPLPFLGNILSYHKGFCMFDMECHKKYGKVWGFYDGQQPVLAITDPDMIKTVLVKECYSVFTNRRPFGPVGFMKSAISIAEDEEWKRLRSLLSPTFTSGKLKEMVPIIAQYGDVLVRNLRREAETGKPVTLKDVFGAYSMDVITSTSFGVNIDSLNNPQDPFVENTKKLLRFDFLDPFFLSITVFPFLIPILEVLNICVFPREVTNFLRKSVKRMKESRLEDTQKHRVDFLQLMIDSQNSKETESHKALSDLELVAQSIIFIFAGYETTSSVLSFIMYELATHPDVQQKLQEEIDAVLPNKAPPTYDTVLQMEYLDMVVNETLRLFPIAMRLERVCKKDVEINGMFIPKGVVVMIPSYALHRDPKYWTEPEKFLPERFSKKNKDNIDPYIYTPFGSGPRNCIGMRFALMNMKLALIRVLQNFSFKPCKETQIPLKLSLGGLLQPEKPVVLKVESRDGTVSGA

The term inhibition denotes the relative decrease from the control value, in per cent. With `CCOC(=O)C1=C(C)NC(=O)NC1c1ccsc1` (racemic), the inhibition at 1 µM worked out at 15% at CYP3A4 [1], 15% at CYP2D6 [4] and 4% at CYP3A4 [13]. In addition, the Activity entry is “Non-Toxic” with PC-3 [2], “Non-Toxic” in the data set with LNCaP [3], “Non-Toxic” with DU-145 [5] and 35% in the data set on PC-3 [6]. Besides, the results for the inhibition at 10 µM at CYP3A4 [7], at CYP3A4 [9] and on CYP2D6 [14] were 12%, 44% and 22%, respectively. In addition, the remaining at 1 h in data set [8] was 65%. Also, the result in the data set with DU-145 [10], with PC-3 [11], in the data set on LNCaP [12] and in the data set on PC-3 [15] was Active.
With `CC1=C(C(=O)OC(C)C)C(c2ccco2)NC(=S)N1` (racemic), the inhibition at 1 µM at CYP3A4 [1] was 1%; on CYP2D6 [4] it was 15%; at CYP3A4 [13], 3%. For the same molecule, the Activity entry is “Non-Toxic” in the data set with PC-3 [2], “Non-Toxic” in the data set with LNCaP [3], “Non-Toxic” in the data set with DU-145 [5] and 50% in the data set with PC-3 [6]. In data set [16], this molecule came in with an inhibition of 1%. Besides, the inhibition at 10 µM was 1% on CYP3A4 [7], 13% at CYP3A4 [9] and 12% on CYP2D6 [14]. Besides, in data set [8], the remaining at 1 h is 77%. The result with DU-145 [10], in the data set on PC-3 [11], in the data set with LNCaP [12] and with PC-3 [15] was Active.
A word on the Ki: it is the dissociation constant of the complex between target and ligand, obtained from inhibition or displacement. In turn, `CCCn1c(=O)[nH]c2nc(-c3cnn(Cc4cccc(C(F)(F)F)c4)c3)[nH]c2c1=O` returned a Ki on Adenosine receptor A2b [17] of 0.006 µM.
`CC1=C(C(=O)OCc2ccccc2)C(c2ccco2)NC(=O)N1C` (racemic): the inhibition in data set [16] came to 11%; in data set [18], 41%; in data set [19], 37%. The molecule also gave a Ki on Adenosine receptor A1 of 1.74 µM.
As to `CC1=C(C(=O)OCC(C)C)C(c2ccoc2)NC(=O)N1` (racemic), the inhibition in data set [16] is 16%; in data set [19] it was 31%. Also, the Ki was determined as 0.326 µM on Adenosine receptor A2b [20] and 3.09 µM on Adenosine receptor A1.
Take `COC(=O)C1=C(C)N=C(S)NC1c1ccco1` (racemic): the figures for the inhibition in data set [21], in data set [16] and in data set [19] were 11%, 1% and 20%, respectively. Moreover, the inhibitory constant (Ki) on Adenosine receptor A2b [20] stood at 0.984 µM.
As for `CC1=C(C(=O)C2CC2)C(c2ccco2)NC(=O)N1` (racemic), the results for the inhibition in data set [21], in data set [16] and in data set [19] were 2%, 7% and 2%, respectively. The molecule also returned a Ki on Adenosine receptor A2b [20] of 1.06 µM.
`CCCn1c(=O)[nH]c2nc(-c3ccc(S(=O)(=O)N4CCN(c5ccc(Cl)cc5)CC4)cc3)[nH]c2c1=O`: the outcome in the data set on PC-3 [6], in the data set on DU-145 [10], with PC-3 [11], in the data set on LNCaP [12] and with PC-3 [15] was Active.
On to `CC1=C(C(=O)OCC(C)C)C(c2cccs2)NC(=O)N1` (racemic), for which the values for the inhibition in data set [21], in data set [16] and in data set [19] were 25%, 11% and 12%, respectively. Moreover, the Ki on Adenosine receptor A2b [20] turned out to be 2.13 µM.
The matching figures for `CC1=C(C(=O)OCC(C)C)C(c2ccsc2)NC(=O)N1` (racemic): 56%, 21%, 37% and 1.19 µM.
Taken in the same sequence, the figures for `CCOC(=O)C1=C(C)NC(=O)N[C@@H]1c1ccsc1` were 10%, 6%, 9% and 0.0111 µM.
The matching figures for `CC1=C(C(=O)OCC2CC2)C(c2ccoc2)NC(=O)N1` (racemic): 29%, 3%, 43% and 0.426 µM.
